Tests used:
Bile acid receptor = molecular target: T1, Bile acid receptor (Homo sapiens, UniProt Q96RI1); assay: Agonist activity at GST-tagged human FXR LBD assessed as recruitment of biotinylated SRC-1 peptide after 30 mins by AlphaScreen assay
T1 sequence (Q96RI1 whole entry): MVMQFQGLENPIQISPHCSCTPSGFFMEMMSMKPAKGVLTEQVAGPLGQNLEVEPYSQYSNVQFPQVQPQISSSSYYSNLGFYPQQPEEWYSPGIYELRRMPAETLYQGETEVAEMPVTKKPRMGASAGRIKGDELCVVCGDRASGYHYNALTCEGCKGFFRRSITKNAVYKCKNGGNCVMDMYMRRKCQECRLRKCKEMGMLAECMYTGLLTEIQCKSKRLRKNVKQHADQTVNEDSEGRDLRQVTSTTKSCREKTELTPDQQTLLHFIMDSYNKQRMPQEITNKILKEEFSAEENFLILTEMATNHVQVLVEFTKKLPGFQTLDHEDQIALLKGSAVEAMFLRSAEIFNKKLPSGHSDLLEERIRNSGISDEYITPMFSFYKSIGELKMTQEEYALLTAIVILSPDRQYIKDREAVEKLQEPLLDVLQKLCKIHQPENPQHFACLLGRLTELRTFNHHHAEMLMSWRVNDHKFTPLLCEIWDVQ
Procedure, shortened: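 Human FXR ligand-binding domain fused to GST was incubated with the ligand at increasing concentrations together with biotinylated SRC-1 peptide. Ligand-dependent recruitment of the coactivator peptide was read out by AlphaScreen. Where tested, compounds were single diastereoisomers or a mixture of syn- and anti-couples.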

[1] = molecular target: T2, Bile acid receptor (Homo sapiens) (UniProt Q96RI1); assay: Agonist activity at GST-tagged human FXR LBD assessed as recruitment of biotinylated SRC-1 peptide after 30 mins by AlphaScreen assay relative to CDCA
T2 sequence (whole entry): T1 sequence (Q96RI1 whole entry)

EC50 (Bile acid receptor) [µM]	Efficacy [1] [%]	Compound
1.4		Cc1ccccc1-n1nc(C)c2c1NC(=O)[C@H](C)S[C@@H]2c1ccc(Oc2ccccc2)cc1 [listing 1 of 2 here]
> 150		Cc1ccccc1-n1nc(C)c2c1NC(=O)[C@@H](C)S[C@@H]2c1ccc(Oc2ccccc2)cc1
> 150		Cc1ccccc1-n1nc(C)c2c1NC(=O)[C@@H](C)S[C@H]2c1ccc(Oc2ccccc2)cc1
> 150		Cc1ccccc1-n1nc(C)c2c1NC(=O)[C@H](C)S[C@H]2c1ccc(Oc2ccccc2)cc1
	130	Cc1ccccc1-n1nc(C)c2c1NC(=O)[C@H](C)S[C@@H]2c1ccc(Oc2ccccc2)cc1 [listing 2 of 2 here]
3	35	CCC1SC(c2ccc(Oc3ccccc3)cc2)c2c(C)nn(-c3ccccc3C)c2NC1=O (mixture of isomers)
3		Cc1ccccc1-n1nc(C)c2c1NC(=O)[C@H](C)S[C@@H]2c1ccc(Oc2ccccc2)cc1 (racemic) [listing 1 of 2 here]
> 150		Cc1ccccc1-n1ncc2c1NC(=O)[C@H](C)S[C@@H]2c1ccc(Oc2ccccc2)cc1 (racemic)
2	140	CCc1nn(-c2ccccc2C)c2c1[C@@H](c1ccc(Oc3ccccc3)cc1)S[C@@H](C)C(=O)N2 (racemic)
> 150		CCC[C@@H]1S[C@H](c2ccc(Oc3ccccc3)cc2)c2c(C)nn(-c3ccccc3C)c2NC1=O (racemic)
	150	Cc1ccccc1-n1nc(C)c2c1NC(=O)[C@H](C)S[C@@H]2c1ccc(Oc2ccccc2)cc1 (racemic) [listing 2 of 2 here]

Compound	EC50 (Bile acid receptor) [µM]	Efficacy [1] [%]
Cc1ccccc1-n1nc(C)c2c1NC(=O)CS[C@H]2c1ccc(Oc2ccccc2)cc1 (racemic)	14	8
